# Test results: ChEMBL document CHEMBL3826973, “Binding characterization, synthesis and biological evaluation of RXRα antagonists targeting the coactivator binding site” (Bioorg Med Chem Lett, 2016)
# Activity calls are given as the source filed them. The calls are words filed in the database; no cut-off is given here.
# Legend:
# [1] = target: T1, Retinoic acid receptor RXR-alpha (Homo sapiens) (UniProt P19793); experiment: Antagonist activity at RXRalpha (unknown origin) expressed in HEK293T cells assessed as inhibition of receptor transactivation at 10 uM after 12 hrs in presence of 9-cis-RA by luciferase reporter gene assay relative to control; assay type: cell-based; conditions: HEK-293T
# T1 sequence (whole entry): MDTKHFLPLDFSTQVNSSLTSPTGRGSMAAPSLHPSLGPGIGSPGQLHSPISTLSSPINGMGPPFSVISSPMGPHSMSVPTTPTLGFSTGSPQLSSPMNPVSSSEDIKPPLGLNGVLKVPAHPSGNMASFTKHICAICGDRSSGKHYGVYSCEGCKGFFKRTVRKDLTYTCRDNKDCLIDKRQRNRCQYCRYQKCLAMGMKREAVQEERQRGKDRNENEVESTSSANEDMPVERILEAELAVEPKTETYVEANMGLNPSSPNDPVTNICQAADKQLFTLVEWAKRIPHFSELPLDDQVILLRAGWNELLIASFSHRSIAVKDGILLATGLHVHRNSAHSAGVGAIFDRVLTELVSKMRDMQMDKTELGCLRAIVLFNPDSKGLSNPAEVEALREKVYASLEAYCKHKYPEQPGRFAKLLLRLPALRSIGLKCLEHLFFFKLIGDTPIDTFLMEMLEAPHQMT
# Summary of the method: (§1)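 HEK-293T cells cotransfected with pG5-Luc reporter and an RXRα expression vector. Cells were treated with 9-cis-RA (10^-7 M) plus test compound for 12 h, and luciferase activity was read. The assay was run either as a single-concentration screen scored as % inhibition or at the indicated concentrations for dose-response.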
# [2] = target: T2, Retinoic acid receptor RXR-alpha (Homo sapiens, UniProt P19793); experiment: Binding affinity to RXRalpha-LBD (unknown origin) measured up to 300 sec by surface plasma resonance method
# T2 sequence (P19793 whole entry): T1 sequence (whole entry)
# Summary of the method: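 Surface plasmon resonance with the RXRα ligand-binding domain as the binding partner; affinity expressed as a dissociation constant (Kd).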
# [3] = target: T2, Retinoic acid receptor RXR-alpha
# [4] = target: T1, Retinoic acid receptor RXR-alpha (Homo sapiens); conditions: HepG2, 20 ug/ml
# [5] = Binding affinity to RXRalpha-LBD E453A mutant (unknown origin) measured up to 300 sec by surface plasma resonance method; set-up: species or system Homo sapiens
# Homo sapiens = species on record: Homo sapiens; experiment: Ratio of Kd for RXRalpha-LBD E453A mutant (unknown origin) to Kd for RXRalpha-LBD (unknown origin)
# [6] = target: T1, Retinoic acid receptor RXR-alpha (Homo sapiens); experiment: Binding affinity to RXRalpha-LBD (unknown origin) at 10 uM measured up to 201 sec in presence of 9-cis-RA by surface plasma resonance method
# [7] = target: T1, Retinoic acid receptor RXR-alpha (Homo sapiens); experiment: Antagonist activity at RXRalpha (unknown origin) expressed in HEK293T cells assessed as inhibition of receptor transactivation at 10 to 30 uM after 12 hrs in presence of 9-cis-RA by luciferase reporter gene assay; assay type: cell-based; conditions: HEK-293T; summary of the method: as §1
# [8] = target: T1, Retinoic acid receptor RXR-alpha (Homo sapiens); experiment: Binding affinity to RXRalpha-LBD (unknown origin) at 0.01 to 5 uM measured up to 260 sec by surface plasma resonance method
inhibition [1] [%],Compound,also measured
57.3,COc1ccc(/C=N/NC(=O)CSc2nc3ccccc3o2)c(O)c1,–
39.6,O=C(CSc1nc2ccccc2o1)N/N=C/c1cccc(O)c1O,–
74.1,CCN(CC)c1ccc(/C=N/NC(=O)CSc2nc3ccccc3o2)c(O)c1 (mixture of isomers),Kd [2]: 910 nM; IC50 [3]: 2810 nM; inhibition [4]: Active
19.3,CCN(CC)c1ccc(/C=N/NC(=O)CSc2nc3ccccc3o2)cc1,–
12.7,O=C(CSc1nc2ccccc2o1)N/N=C/c1ccc([N+](=O)[O-])cc1,–
3.7,O=C(CSc1nc2ccccc2o1)N/N=C/c1ccc(OCc2ccccc2)cc1,–
25.2,O=C(CSc1nc2ccccc2o1)N/N=C/c1ccc(O)cc1O,–
17.9,CCN(CC)c1ccc(/C=N/NC(=O)CSc2nc3ccccc3o2)c(OC)c1,–
13.8,O=C(CSc1nc2ccccc2o1)N/N=C/c1cccc(F)c1,–
24.3,O=C(CSc1nc2ccccc2o1)N/N=C/c1ccc(O)c(O)c1O,–
13,O=C(CSc1nc2ccccc2o1)N/N=C/c1ccccc1F,–
–,Cc1cc(=O)oc2c(/C=N/NC(=O)CSc3nc4ccccc4s3)c(O)ccc12,Kd [5]: 3610 nM; Ratio (Homo sapiens): 10; Activity [6]: Active
43.9,O=C(CSc1nc2ccccc2o1)N/N=C/c1ccc(OCc2ccccc2)cc1O,–
33.2,O=C(CSc1nc2ccccc2o1)N/N=C/c1ccc(F)cc1O,–
47.9,Cc1cccc(/C=N/NC(=O)CSc2nc3ccccc3o2)c1,–
–,COc1ccc2c(C)cc(=O)oc2c1/C=N/NC(=O)CSc1nc2ccccc2s1 (mixture of isomers),inhibition [7]: inactive; Activity [8]: inactive
16.2,O=C(CSc1nc2ccccc2o1)N/N=C/c1cccc(O)c1,–
